Measured values published in ChEMBL document CHEMBL2385063, “Identification of 2-(2-(1-naphthoyl)-8-fluoro-3,4-dihydro-1H-pyrido[4,3-b]indol-5(2H)-yl)acetic acid (setipiprant/ACT-129968), a potent, selective, and orally bioavailable chemoattractant receptor-homologous molecule expressed on Th2 cells (CRTH2) antagonist” (J Med Chem, 2013).
Converted amounts (≈) assume the structure as drawn.

Tests used:
[1] = target: T1, Prostaglandin E2 receptor EP1 subtype (Homo sapiens, UniProt P34995); test: Antagonist activity at human prostanoid EP1 receptor expressed in CHOK1 cells assessed as inhibition of PGE2-induced calcium flux after 60 mins by FLIPR assay; assay type: functional, cell-based, CHO-K1
T1 sequence (P34995 whole entry): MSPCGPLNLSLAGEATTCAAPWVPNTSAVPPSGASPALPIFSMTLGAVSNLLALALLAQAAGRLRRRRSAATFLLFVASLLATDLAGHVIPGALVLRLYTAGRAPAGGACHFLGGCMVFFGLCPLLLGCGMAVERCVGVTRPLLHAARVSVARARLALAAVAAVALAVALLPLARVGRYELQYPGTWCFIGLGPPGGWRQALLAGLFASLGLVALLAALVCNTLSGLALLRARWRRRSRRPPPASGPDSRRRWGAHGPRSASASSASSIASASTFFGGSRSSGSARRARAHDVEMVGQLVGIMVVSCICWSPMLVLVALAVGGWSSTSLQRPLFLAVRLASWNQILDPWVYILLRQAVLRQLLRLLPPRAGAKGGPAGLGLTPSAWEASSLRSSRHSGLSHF

[2] = target: T2, Prostaglandin E2 receptor EP3 subtype (Homo sapiens, UniProt P43115); test: Antagonist activity at human prostanoid EP3 receptor expressed in HEK293 cells assessed as inhibition of PGE2-induced calcium flux after 60 mins by FLIPR assay; assay type: functional, cell-based
T2 sequence (P43115 whole entry): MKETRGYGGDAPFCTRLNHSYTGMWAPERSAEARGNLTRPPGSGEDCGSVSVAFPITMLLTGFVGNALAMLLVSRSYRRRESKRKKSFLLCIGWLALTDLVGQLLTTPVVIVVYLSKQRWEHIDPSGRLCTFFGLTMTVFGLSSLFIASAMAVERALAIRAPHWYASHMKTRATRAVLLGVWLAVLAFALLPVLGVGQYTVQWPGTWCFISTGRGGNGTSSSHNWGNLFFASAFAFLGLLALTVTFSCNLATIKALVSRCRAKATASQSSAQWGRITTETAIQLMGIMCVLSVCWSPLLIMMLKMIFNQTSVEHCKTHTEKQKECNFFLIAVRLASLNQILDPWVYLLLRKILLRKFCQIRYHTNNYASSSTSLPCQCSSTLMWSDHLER

[3] = target: T3, Prostaglandin D2 receptor 2 (Homo sapiens, UniProt Q9Y5Y4); test: Displacement of [3H]PGD2 from recombinant human CRTH2 receptor expressed in HEK293 cell membranes after 90 mins by scintillation counting analysis
T3 sequence (Q9Y5Y4 whole entry): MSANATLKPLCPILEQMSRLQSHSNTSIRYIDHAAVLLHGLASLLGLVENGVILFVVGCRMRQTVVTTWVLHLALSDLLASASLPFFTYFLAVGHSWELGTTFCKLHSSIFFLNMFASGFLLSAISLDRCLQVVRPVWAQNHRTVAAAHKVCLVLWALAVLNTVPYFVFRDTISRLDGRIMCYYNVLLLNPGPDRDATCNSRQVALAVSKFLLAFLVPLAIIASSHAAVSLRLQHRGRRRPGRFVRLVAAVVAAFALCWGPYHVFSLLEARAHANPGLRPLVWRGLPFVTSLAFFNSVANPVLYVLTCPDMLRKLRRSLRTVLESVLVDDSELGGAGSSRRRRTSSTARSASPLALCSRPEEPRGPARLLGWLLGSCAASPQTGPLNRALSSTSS
How it was run: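 Membranes from HEK293 cells expressing hCRTH2 (80 μg protein/well) in Tris pH 7.4 buffer with NaCl, EDTA, 0.1% BSA were incubated with 2.5 nM [3H]PGD2 for 90 min at room temperature. Nonspecific binding was defined with 10 μM PGD2. Samples were filtered on PEI-soaked GF/C and read by scintillation counting.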

[4] = target: T3, Prostaglandin D2 receptor 2; test: Antagonist activity at CRTH2 receptor in human eosinophils assessed as inhibition of PGD2-induced cell shape change incubated for 10 mins prior to PGD2 induction measured after 5 mins by FACS flow cytometric analysis in presence of human plasma
[5] = target: Prostaglandin E2 receptor EP2 subtype (Homo sapiens, UniProt P43116); test: Inhibition of beta-arrestin binding to recombinant human prostanoid EP2 receptor expressed in HEK293 cell membranes by beta-lactamase complementation assay
Chain of Prostaglandin E2 receptor EP2 subtype (P43116 whole entry): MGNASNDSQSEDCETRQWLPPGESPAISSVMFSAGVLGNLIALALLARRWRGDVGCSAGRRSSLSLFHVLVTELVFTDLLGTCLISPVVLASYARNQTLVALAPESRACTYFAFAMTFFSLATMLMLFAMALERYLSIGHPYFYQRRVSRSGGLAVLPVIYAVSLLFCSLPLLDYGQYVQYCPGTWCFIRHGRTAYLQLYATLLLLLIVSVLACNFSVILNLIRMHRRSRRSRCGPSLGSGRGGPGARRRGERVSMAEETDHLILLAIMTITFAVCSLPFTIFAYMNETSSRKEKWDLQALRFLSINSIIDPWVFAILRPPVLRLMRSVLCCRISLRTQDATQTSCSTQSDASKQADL

Cytochrome P450 3A4 = Cytochrome P450 3A4 (Homo sapiens, UniProt P08684); test: Inhibition of CYP3A4 in human liver microsomes assessed as midazolam-1'-hydroxylation by LC-MS/MS analysis; assay type: ADME, Microsome
Chain of Cytochrome P450 3A4 (P08684 whole entry): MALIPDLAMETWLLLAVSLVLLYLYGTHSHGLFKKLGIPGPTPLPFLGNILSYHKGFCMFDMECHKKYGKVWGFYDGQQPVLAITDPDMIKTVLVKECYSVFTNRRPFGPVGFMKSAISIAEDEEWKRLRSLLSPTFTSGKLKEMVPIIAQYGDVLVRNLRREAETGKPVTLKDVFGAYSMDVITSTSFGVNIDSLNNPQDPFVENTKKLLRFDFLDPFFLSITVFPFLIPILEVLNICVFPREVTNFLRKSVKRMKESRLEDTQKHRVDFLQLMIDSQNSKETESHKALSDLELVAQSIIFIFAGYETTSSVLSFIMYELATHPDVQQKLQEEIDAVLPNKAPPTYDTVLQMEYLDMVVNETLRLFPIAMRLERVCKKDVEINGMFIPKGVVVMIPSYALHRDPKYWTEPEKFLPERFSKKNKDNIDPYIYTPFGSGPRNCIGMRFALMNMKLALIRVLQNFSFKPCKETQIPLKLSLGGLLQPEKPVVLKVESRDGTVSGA

[6] = Solubility of the compound in aqueous buffer at pH 7; assay type: physicochemical
How it was run: (§1)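 Compound was stirred in water, 60 mM citrate buffer pH 4 or 70 mM phosphate buffer pH 7 at 300 rpm, 25 °C, for 24 h. The mixture was filtered, and the filtrate concentration was measured by HPLC-UV at 250 nm against a calibration curve.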

[7] = Intrinsic clearance in rat hepatocytes measured per 10^6 cells at 1 uM by LC/MS-MS analysis; assay type: ADME, cell-based, Hepatocyte; details: read-out: CLH
[8] = Intrinsic clearance in human liver microsomes measured per mg of protein at 1 uM by LC/MS-MS analysis; assay type: ADME, Microsome; details: read-out: CLH
[9] = target: T3, Prostaglandin D2 receptor 2; test: Antagonist activity at CRTH2 receptor in human eosinophils assessed as inhibition of PGD2-induced cell shape change incubated for 1 hr prior to PGD2 induction measured after 5 mins by FACS flow cytometric analysis in presence of human plasma; details: in the assay text read “incubated for 10 mins” for “incubated for 1 hr”
How it was run: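 Polymorphonuclear cells isolated from healthy-donor blood on a Polymorphprep gradient (500g, 30 min), erythrocytes lysed hypotonically. Cells stained 1 h with CD49d-APC, mixed with human plasma, preincubated with antagonist, then stimulated with 15 nM PGD2 for 5 min at 37 °C. Fixed in cold 1% paraformaldehyde. Eosinophils gated by CD49d/SSC; activation read as % cells with raised forward scatter.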

[10] = Solubility of the compound in aqueous buffer at pH 4; assay type: physicochemical; how it was run: as §1
Cytochrome P450 2D6 = Cytochrome P450 2D6 (Homo sapiens, UniProt P10635); test: Inhibition of CYP2D6 in human liver microsomes assessed as dextromethorphan O-demethylation by LC-MS/MS analysis; assay type: ADME, Microsome
Chain of Cytochrome P450 2D6 (P10635 whole entry): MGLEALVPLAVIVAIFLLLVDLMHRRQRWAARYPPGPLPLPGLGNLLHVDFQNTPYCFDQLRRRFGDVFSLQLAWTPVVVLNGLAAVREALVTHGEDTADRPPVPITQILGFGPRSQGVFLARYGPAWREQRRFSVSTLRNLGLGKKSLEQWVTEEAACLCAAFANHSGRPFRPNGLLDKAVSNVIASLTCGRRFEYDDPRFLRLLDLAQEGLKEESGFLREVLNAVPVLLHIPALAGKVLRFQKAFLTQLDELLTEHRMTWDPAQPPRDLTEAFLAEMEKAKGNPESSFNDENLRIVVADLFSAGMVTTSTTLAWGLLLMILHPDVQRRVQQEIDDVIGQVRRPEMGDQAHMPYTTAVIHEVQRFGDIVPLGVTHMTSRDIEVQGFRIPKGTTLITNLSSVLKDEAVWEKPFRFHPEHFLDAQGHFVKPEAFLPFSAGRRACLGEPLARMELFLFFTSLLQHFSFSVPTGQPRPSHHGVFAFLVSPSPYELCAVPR

[11] = Elimination half life in human plasma at 1 mM by HR-LC-MS analysis; assay type: ADME, cell-free; details: read-out: beta t1/2
[12] = Elimination half life in Sprague-Dawley rat plasma at 1 mM by HR-LC-MS analysis; assay type: ADME, cell-free; details: read-out: beta t1/2
[13] = n-octanol-KH2PO4-Na2HPO4 buffer partition coefficient, log D of the compound at pH 7.4 by shake flask method; assay type: physicochemical
[14] = Half life in simulated intestinal fluid at 2 uM by LC-MS analysis; assay type: physicochemical
How it was run: (§2)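 Compounds were incubated in simulated gastric fluid for 1 h or simulated intestinal fluid for 4 h. Unchanged parent was quantified by LC-MS.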

[15] = Intrinsic clearance in rat liver microsomes measured per mg of protein at 1 uM by LC/MS-MS analysis; assay type: ADME, Microsome; details: read-out: CLH
[16] = Half life in simulated gastric fluid at 2 uM by LC-MS analysis; assay type: physicochemical; how it was run: as §2
Cytochrome P450 2C9 = Cytochrome P450 2C9 (Homo sapiens, UniProt P11712); test: Inhibition of CYP2C9 in human liver microsomes assessed as diclofenac 4'-hydroxylation by LC-MS/MS analysis; assay type: ADME, Microsome
Chain of Cytochrome P450 2C9 (P11712 whole entry): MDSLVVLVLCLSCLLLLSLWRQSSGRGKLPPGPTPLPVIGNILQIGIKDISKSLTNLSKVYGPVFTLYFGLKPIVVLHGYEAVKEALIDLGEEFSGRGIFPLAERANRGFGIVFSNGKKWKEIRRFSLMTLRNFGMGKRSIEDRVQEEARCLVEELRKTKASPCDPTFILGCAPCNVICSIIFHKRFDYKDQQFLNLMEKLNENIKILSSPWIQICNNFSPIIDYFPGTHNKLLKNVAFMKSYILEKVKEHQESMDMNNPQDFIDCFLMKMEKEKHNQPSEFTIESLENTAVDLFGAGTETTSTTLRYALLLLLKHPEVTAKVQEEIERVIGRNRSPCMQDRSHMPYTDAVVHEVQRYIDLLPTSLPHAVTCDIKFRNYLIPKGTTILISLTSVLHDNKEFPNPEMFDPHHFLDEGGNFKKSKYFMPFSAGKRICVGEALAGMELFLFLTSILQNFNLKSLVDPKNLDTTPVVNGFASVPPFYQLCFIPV

| Structure (SMILES) | IC50 [1] [µM] | IC50 [2] [µM] | IC50 [3] [µM] | IC50 [4] [µM] | IC50 [5] [µM] | IC50 (Cytochrome P450 3A4) [µM] | solubility [6] [µg/mL] | hepatocyte CLint at 1 µM [7] [µL/min/1e6 cells] | microsomal CLint at 1 µM [8] [µL/min/mg] | IC50 [9] [µM] | solubility [10] [µg/mL] | IC50 (Cytochrome P450 2D6) [µM] | half-life [11] [h] | half-life [12] [h] | logD [13] | half-life at 2 µM [14] [h] | microsomal CLint at 1 µM [15] [µL/min/mg] | half-life at 2 µM [16] [h] | IC50 (Cytochrome P450 2C9) [µM] |
| --- | --- | --- | --- | --- | --- | --- | --- | --- | --- | --- | --- | --- | --- | --- | --- | --- | --- | --- | --- |
| O=C(O)Cn1c2c(c3cc(Cl)ccc31)CN(C(=O)c1cccc3ccccc13)CC2 | > 25 | > 25 | 0.004 | 0.1 | 7.4 |  |  |  |  |  |  |  |  |  |  |  |  |  |  |
| O=C(O)Cn1c2c(c3cc(F)cc(Cl)c31)CN(C(=O)c1cccc(Cl)c1)CC2 | > 25 | > 25 | 0.19 |  | > 10 |  |  |  |  |  |  |  |  |  |  |  |  |  |  |
| CC(C)c1ccc2c(c1)c1c(n2CC(=O)O)CCN(C(=O)c2ccccc2)C1 | > 25 | > 25 | 0.042 |  |  |  |  |  |  |  |  |  |  |  |  |  |  |  |  |
| O=C(O)Cn1c2c(c3cc(F)ccc31)CN(C(=O)c1cccc(Cl)c1)CC2 | > 25 | > 25 | 0.009 |  | > 10 | > 50 | 1000 (≈ 2590 µM) | 1.9 | < 4 | 0.06 | 140 (≈ 362 µM) | > 50 | > 4 | > 4 | -0.3 | > 4 | < 4 | > 1 | > 50 |
| O=C(O)Cn1c2c(c3ccccc31)CN(C(=O)C1CCCCC1)CC2 | > 25 | > 25 | 0.07 |  |  |  |  |  |  |  |  |  |  |  |  |  |  |  |  |
| Cc1ccc2c(c1)c1c(n2CC(=O)O)CCN(C(=O)c2cccc3ccccc23)C1 | > 25 | > 25 | 0.005 |  | > 10 |  |  |  |  | 0.34 |  |  |  |  |  |  |  |  |  |
| O=C(O)Cn1c2c(c3ccccc31)CN(C(=O)c1cccc(Cl)c1)CC2 | > 25 | > 25 | 0.01 |  | > 10 | > 50 | 815 (≈ 2210 µM) | 1.4 | 5 | 0.05 | 180 (≈ 488 µM) | > 50 | > 4 | > 4 | -0.5 | > 4 | 24 | > 1 | > 50 |
| O=C(O)Cn1c2c(c3cc(F)ccc31)CN(C(=O)c1cccs1)CC2 | > 25 | > 25 | 0.004 |  | > 10 | > 50 | 930 (≈ 2590 µM) | 2.1 | < 4 | 0.034 | 80 (≈ 223 µM) | > 50 | > 4 | > 4 | 0.2 | > 4 | 8 | > 1 | 43 |
| CCc1ccc(-c2ccc(C(=O)N3CCc4c(c5cccc(Cl)c5n4CC(=O)O)C3)cc2)cc1 | > 25 | > 25 | 0.023 |  | > 10 |  |  |  |  |  |  |  |  |  |  |  |  |  |  |
| COc1ccc2c(c1)c1c(n2CC(=O)O)CCN(C(=O)c2ccccc2)C1 | > 25 | > 25 | 0.062 |  |  |  |  |  |  |  |  |  |  |  |  |  |  |  |  |
| O=C(O)Cn1c2c(c3cc(F)ccc31)CN(C(=O)Cc1c[nH]c3ccccc13)CC2 | > 25 | > 25 | 0.005 |  | > 10 | > 50 | 800 (≈ 1970 µM) |  | < 4 | 0.05 | 115 (≈ 284 µM) | > 50 | > 4 | > 4 | -0.3 | > 4 | 23 | > 1 | > 50 |
| O=C(O)Cn1c2c(c3cc(F)cc(Cl)c31)CN(C(=O)c1cccc3ccccc13)CC2 | > 25 | > 25 | 0.07 |  | 2.7 |  |  |  |  |  |  |  |  |  |  |  |  |  |  |
| O=C(O)Cn1c2c(c3cc(F)ccc31)CN(C(=O)Cc1cccc3ccccc13)CC2 | > 25 | > 25 | 0.004 |  | > 10 | > 50 | 560 (≈ 1340 µM) |  | 6 | 0.275 | 21 (≈ 50.4 µM) | > 50 | > 4 | > 4 | 0.2 | > 4 | 63 | > 1 | 16 |
